Tests used:
MS2 coat protein [1] = test: apparent Kd, MS2 coat protein; higher = weaker binding; RNA-MaP array; tryptophan 2.4 mM where present
Outline: (§1)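 Designs on Illumina sequencing-chip clusters, transcribed by stalled E. coli RNA polymerase, were exposed to SNAP-549-labelled MS2 coat protein in doubling steps from 0.7 or 1.5 nM up to 3 µM, without and then with constant ligand. The buffer held 100 mM Tris-HCl pH 7.5, 80 mM KCl, 4 mM MgCl2, BSA, DTT, yeast tRNA and Tween-20. Apparent Kd values are medians of filtered per-cluster binding-curve fits to green signal normalised to red-channel RNA signal and control-cluster median Fmax.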

MS2 coat protein [2] = test: apparent Kd, MS2 coat protein; higher = weaker binding; RNA-MaP array; theophylline 2 mM where present
Outline: as §1

[3] = designed as: ON switch for tryptophan, no ligand
[4] = ligand present: tryptophan, designed as: ON switch for tryptophan
[5] = designed as: OFF switch for tryptophan, no ligand
[6] = ligand present: tryptophan, designed as: OFF switch for tryptophan
[7] = designed as: ON switch for theophylline, no ligand
[8] = ligand present: theophylline, designed as: ON switch for theophylline
[9] = designed as: OFF switch for theophylline, no ligand
[10] = ligand present: theophylline, designed as: OFF switch for theophylline

| Sequence | apparent Kd (MS2 coat protein [1]; [3]) [nM] | apparent Kd (MS2 coat protein [1]; [4]) [nM] | apparent Kd (MS2 coat protein [1]; [5]) [nM] | apparent Kd (MS2 coat protein [1]; [6]) [nM] | also measured |
| --- | --- | --- | --- | --- | --- |
| AUUCAUGGAAACAUGACAUAGGGAUCUAUCCGAGGACCGGUACGGCCGCCACUCGCGUGGAGGCACAUGAGGAUCACCCAUGUUA | 278 | 432 |  |  |  |
| GAUCGAAAUAACGUCUAGGAAAACUAGACGCGAGGACCGGUACGGCCGCCACUCGGGUGGCACAUGAGGAUCACCCAUGUAGAUC |  |  | 78.7 | 105 |  |
| GGCGCUGCGUCGGCCGCCACUAGUGGGUAAUGGGUGUACAUGAGGAUCACCCAUGUAUUUUGGCCUAGGACCGGGACGUGGCGCC |  |  | 453 | 503 |  |
| AGAGCAUUGACGGCCGCCACUCAUGUCACAUGAGGAUCACCCAUGUGAUGGGUGAUAGCCCGGUCGAGGACCGGGUCAAUGCUCA | 17.2 | 18 |  |  |  |
| AUGGACGACGAUCUGGGAAAACCAGAUCGACGAGGACCGGUACGGCCGCCACUCGUGUUUAUUUAACAUGAGGAUCACCCAUGUA | 45.9 | 17.6 |  |  |  |
| GGCCAUGGAAACAUGGCGGCGGCGUAUGCGCGAGGACCGGUACGGCCGCCACUCGGGCGACAUGAGGAUCACCCAUGUUCCUCAU |  |  | 182 | 478 |  |
| GGAUGCGGCACGGCCGCCACUGCGGUGGUGUGACAUGAGGAUCACCCAUGUUGUCAUGCGGCCCUUAGGACCGGGUGGCGUGUCC |  |  | 46.4 | 47 |  |
| GGUUACUCUACGGCCGCCACUGUUAAAUAAUAAACCUGUACAUAAACAUGAGGAUCACCCAUGUACAGGACCGGGUAGUGUAACC | 32.1 | 16.1 |  |  |  |
| AAGACCAGGAGGUGAUCCUAACUGGUCCAACGAGGACCGGUACGGCCGCCACUCGAAUAAACAUGAGGAUCACCCAUGUAAUAAU | 98.1 | 225 |  |  |  |
| UUCUACGACGAUCUGGGAAAACCAGAUCGACGAGGACCGGUACGGCCGCCACUCGUGUUUCUUUAACAUGAGGAUCACCCAUGUA | 20.5 | 14.5 |  |  |  |
| ACACCAUACAUGAGGAUCACCCAUGUUACACGAGGACCGGUACGGCCGCCACUCGAAUUCAGGAAACCUCGGAUAAUAUUGUGAA | 25.9 | 33.2 |  |  |  |
| CUAUAAGUACCGGUCCUCAGAUCCUCAUGACGAGGACCGGUACGGCCGCCACUCGAAACAUGAGGAUCACCCAUGUAAUAAUAAU |  |  | 18.3 | 18.6 |  |
| GCAUCCUAGUCGGCCGCCACUACAACAUGAGGAUCACCCAUGUGUGGGAGAUCCGUCCUACGAAGUAGGACCGGGACUAGGAUGC | 272 | 444 |  |  |  |
| UCGUUUUAGUCGGCCGCCACUGUGAGCAUGGUUAACAUGAGGAUCACCCAUGUCCCGUACUAUAACAGGACCGGGACGUAGUUGC | 93 | 22.8 |  |  |  |
| AAUAAUAAGGCGGCCGCCACUACACAUGAGGAUCACCCAUGUCUCGCGGGCUUGCGUUGGGAUUGUAGGACCGGGCCAAUAAUAA |  |  | 26.7 | 20.3 |  |
| CUGUACAUCUCGGCCGCCACUGCUGACAUGGGAGUCACCCAUGUCCACAUGAGGAUCACCCAUGUCAGGACCGGGAGGUGUGCAG | 49.8 | 255 |  |  |  |
| UAAUCCGGUCCUCGAUAGGUGAUCCUCUAACGAGGACCGGUACGGCCGCCACUCGAUAACAUGAGGAUCACCCAUGUAAUAAUAA |  |  | 44 | 33.8 |  |
| UGUACCAUGUCGGCCGCCACUCAUGAUAAACAUGAGGAUCACCCAUGUGGCGUCAAAGACGCUAUGAGGACCGGGACAUGGUACU | 13.2 | 10.6 |  |  |  |
| AAUGUAUUCCACAUGAGGAUCACCCAUGUGCGAGGACCGGUACGGCCGCCACUCGGUGUUGGGAUCUGUUCUGAAUACAUUAAUG |  |  | 29 | 114 |  |
| GGUUACUCUACGGCCGCCACUGAUUAUUUAUAAUCCUGUACAUAAACAUGAGGAUCACCCAUGUACAGGACCGGGUAGUGUAACC | 33.8 | 29.4 |  |  |  |
| CUCAUCCACGCGGCCGCCACUAUAUUGUGGUGCGUAUGUGUCGUAAUACAUGAGGAUCACCCAUGUAGGACCGGGCGUGGAUGAG |  |  | 10.8 | 20.4 |  |
| GGGUACAUCGCGGCCGCCACUUAUGUAAAUACAUGAGGAUCACCCAUGUCGAUGGAGACAUCGGAAAGGACCGGGUGAUGUACCG | 198 | 47.5 |  |  |  |
| AAAUAAUAUUAAUUAAUUAUAUUAUUCUGACGAGGACCGGUACGGCCGCCACUCGGCCCAUGGUACAUGAGGAUCACCCAUGUCU | 17.6 | 13.6 |  |  |  |
| AGAUGAGUCACGGCCGCCACUCACUACAGGUUCACCCUUGGUUAACAUGAGGAUCACCCAUGUGGGAGGACCGGGUGAUGAGCAU |  |  | 19.9 | 25.1 |  |
| ACAUGAGGAUCACCCAUGUGCAUGAUGAUCCGAGGACCGGUACGGCCGCCACUCGUCAUGAUGAUCUUUCAUGUUUGUCGCGCGC | 329 | 429 |  |  |  |
| CUAAAUAUAUCGGCCGCCACUUACUCAUGAGGUAACAACAUGAGGAUCACCCAUGUUUGAGGAUCAAGGACCGGGAUAUAUUUAG | 27.8 | 19 |  |  |  |

| Sequence | apparent Kd (MS2 coat protein [1]; [3]) [nM] | apparent Kd (MS2 coat protein [1]; [4]) [nM] | apparent Kd (MS2 coat protein [1]; [5]) [nM] | apparent Kd (MS2 coat protein [1]; [6]) [nM] | also measured |
| --- | --- | --- | --- | --- | --- |
| AUAACGAGUGGUGGAUAAUCCUCAUGUAAACGAGGACCGGUACGGCCGCCACUCGAUAACAUGAGGAUCACCCAUGUAAUAAUAA |  |  | 13.2 | 10.3 |  |
| AGCAACAAGUCGGCCGCCACUCAUUUAACAUGAGGAUCACCCAUGUGAAUAACAUGGUUGUAAUAGAGGACCGGGACAGUUGCAU | 119 | 574 |  |  |  |
| AUACAUGAGGAUCACCCAUGUGAUGGCCGGCGAGGACCGGUACGGCCGCCACUCGUGAUCCGUCCUGAGAGCAAAGCCCUCAGCA | 124 | 171 |  |  |  |
| UGUAUUGGAAACAGUACUAGUGAUCCGGUCCGAGGACCGGUACGGCCGCCACUCGAAAUUAAUAAACAUGAGGAUCACCCAUGUA |  |  | 14.8 | 34.2 |  |
| AUUAAGGAUAUGUAGACGGCGGAGAAGAGACGAGGACCGGUACGGCCGCCACUCGUGUUAGUUAACAUGAGGAUCACCCAUGUAA | 49.7 | 22 |  |  |  |
| AUGUACAUGACGGCCGCCACUACACUGAAAGUGGUCCAGAACAUGAGGAUCACCCAUGUAUCAAGUAGGACCGGGUCAUGUACAU |  |  | 361 | 380 |  |
| CAUCCUAGUACAUGAGGAUCACCCAUGUAUCGAGGACCGGUACGGCCGCCACUCGAAUGGCGGAUCGUUAAUCCUCUAGGAUGGA |  |  | 10 | 13.5 |  |
| GUAGCGACGGCGGCCGCCACUCACAGGUGAGGGUAGACCAACCUUCACAUGAGGAUCACCCAUGUGAGGACCGGGCUGUCGCUAC |  |  | 90.9 | 146 |  |
| UGUCAGCGAAAGUUGACAUGUCUUACCGGUCGAGGACCGGUACGGCCGCCACUCGAUCUCUCGCACAUGAGGAUCACCCAUGUCG | 12.7 | 11.2 |  |  |  |
| GAUAUAUAGGCGGCCGCCACUGAUUUUCAUAUAUAUAUAACAUGAGGAUCACCCAUGUAGAUAUACAGGACCGGGCCUAUAUAUU | 14.5 | 13.4 |  |  |  |
| AAUGUAUGGCACAUGAGGAUCACCCAUGUGCGAGGACCGGUACGGCCGCCACUCGGUCCUGGGAACUUAUUACUAUACAUUAAUG |  |  | 11.9 | 23.3 |  |
| CUACAUUUGUAGAAACCGGUCAACAAUAAUCGAGGACCGGUACGGCCGCCACUCGAUGUGAAAUCACAUGAGGAUCACCCAUGUA | 18 | 18.1 |  |  |  |
| AUUGUGAAGUCGGCCGCCACUGCAUAGUUUAACCUCUUUUAACAUGAGGAUCACCCAUGUAAUGACAGGACCGGGACAAUAGUAA | 51.5 | 59.9 |  |  |  |
| UCUGCCGCGGCUCCGAUCCUCCUGUAGUUCCGAGGACCGGUACGGCCGCCACUCGUAGCACAUGAGGAUCACCCAUGUCUUGCGG |  |  | 9.45 | 11.2 |  |
| UUAUAAGUACCGGUCCUCAGAUCCUCAUGACGAGGACCGGUACGGCCGCCACUCGAAACAUGAGGAUCACCCAUGUAAUAAUACU |  |  | 26.4 | 20.2 |  |
| CAAAAUAUAACGGCCGCCACUUACUCAUGAGGUAACAACAUGAGGAUCACCCAUGUUUGAGGAUCAAGGACCGGGUUAUAUUUUG | 30.7 | 17 |  |  |  |
| ACAUGAGCAUCAGCCAUGUGUAUGACAUGACGAGGACCGGUACGGCCGCCACUCGACAUGAGGAUCACCCAUGUUGAGGAUCACA |  |  | 10.9 | 14.7 |  |
| UUAUGCAGGUCGGCCGCCACUACACACAUGAGGAUCACCCAUGUAGUUACUGGGUGAAGUGGCAGUAGGACCGGGACCUGCAUAC | 553 | 316 |  |  |  |
| GGAUAGGACACGGCCGCCACUGCGCUAGGAUACUAGAACAUUUCCUCACAUGAGGAUCACCCAUGUAGGACCGGGUGUCCUAUCG |  |  | 49.6 | 152 |  |
| AUUGGGUUAUCAGAUACCAGACUAUUCUAGACAUGAGGAUCACCCAUGUAUUGGGUUUUCGUCCCUUGGCAGCUGUUAAGUUUAA |  |  |  |  | apparent Kd (MS2 coat protein [2]; [7]): 167 nM; apparent Kd (MS2 coat protein [2]; [8]): 113 nM |
| GGCACAUAGUCGGCCGCCACUAGUGGGAAAUGGGAGAACAUGAGGAUCACCCAUGUAUUAUAGCCUAGGACCGGGACUAUGUGCC |  |  | 74.8 | 105 |  |
| UGACAUUGCUGCGAUACCAGACAUGAGGAUCACCCAUGUACCAAGAAAACGUACAUAAAUGUCCCUUGGCAGCGCAGCAAUGUCU |  |  |  |  | apparent Kd (MS2 coat protein [2]; [9]): 524 nM; apparent Kd (MS2 coat protein [2]; [10]): 1360 nM |
| ACGUCAACCCUUAUGUUGAUGCAAGACGAUACCAGCCUGGAUACAGGCCCUUGGCAGCGUCAACAUGAGGAUCACCCAUGUAAUA |  |  |  |  | apparent Kd (MS2 coat protein [2]; [7]): 82.8 nM; apparent Kd (MS2 coat protein [2]; [8]): 118 nM |
| GGUGUAUCCAUCGAUACCAGCCACCACCGAUAGACCACAUGAGGAUCACCCAUGUUGGGUGGCCCUUGGCAGCGGUGGCUGUGCC |  |  |  |  | apparent Kd (MS2 coat protein [2]; [7]): 317 nM; apparent Kd (MS2 coat protein [2]; [8]): 172 nM |
| AGACAUGAGGAUCACCCAUGUAGUACGGAUACCAGAUCCAGAUGCGUCCCUUGGCAGCUGUAGUACAGCGUUACAUCGCUCGUAG |  |  |  |  | apparent Kd (MS2 coat protein [2]; [9]): 20.8 nM; apparent Kd (MS2 coat protein [2]; [10]): 32.1 nM |
| AGUGUUAUAACUGAUACCAGACCUUUGCUUAUACAUGAGGAUCACCCAUGUAAAAUGGCGGUCCCUUGGCAGCAGAGAAUACGCA |  |  |  |  | apparent Kd (MS2 coat protein [2]; [7]): 68 nM; apparent Kd (MS2 coat protein [2]; [8]): 13.2 nM |

Source: the EternaBench riboswitch data
